Calb FLC = affects C. albicans growth with fluconazole | C. albicans CaCi-2 (fluconazole-resistant clinical isolate) + fluconazole, Alamar Blue growth, 48 h | growth inhibition, % (test concentration not listed) | 300,000 tested, 0.57% active | AID 1979;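 active = growth inhibition above about 58% in most replicates, limit read from the data, passing the limit was not always enough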;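 note: all wells also contain fluconazole at 8 µg/ml as a sub-toxic cotreatment; 0% = median of DMSO wells and 100% = median of geldanamycin control wells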
T cruzi repl = blocks replication of Trypanosoma cruzi; T. cruzi beta-gal in NIH3T3, luminescence, 90 h; inhibition, % (test concentration not listed); 300,000 tested, 1.4% active;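 active = mean inhibition across valid replicates above about 55%, limit read from the data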;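 note: signal also drops with host cell toxicity which is not excluded here; 0% = plate median of DMSO wells and 100% = zero luminescence signal; higher percent means less beta-gal luminescence so fewer parasites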
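System: mouse NIH/3T3 fibroblasts infected with β-gal-expressing T. cruzi Tulahuen C4 / Input: NIH/3T3 cells, 5,000 per well / Buffer or medium: Low-serum DMEM with 2% FBS / Probe or stimulus: 5000 reporter trypomastigotes per well / Schedule: ≥90 h infection period, 3 h prior cell attachment / Measured by: GalScreen luminescence, 60 min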
Lmaj promast = reduces viability of Leishmania major promastigotes; 200,000 tested, 9% active; inhibition, % at 10 µM; AID 1063; resazurin fluorescence viability; in the data active = inhibition above about 50%;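 note: promastigotes grown with compound for 44 hours at 28 °C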
NALP1 yeast inh = NALP1 inhibition; S. cerevisiae NALP1/ASC/caspase-1 growth, X-gal OD620, 72 h; inhibition, % at 10 µM; 280,000 tested, 0.61% active; in the data active = inhibition mostly above about 24%, no sharp cut-off; inactive = mostly below about 32%
NLRP3 yeast inh = blocks the NALP3 inflammasome reconstituted in yeast. inhibition, % at 10 µM. 330,000 tested, 0.39% active. Yeast reconstituted NLRP3/ASC/caspase-1, beta-gal luminescence, 24 h;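 active = inhibition of 50% or more; inactive = inhibition below 50%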;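 note: plate controls were induced DMSO wells for no effect and uninduced yeast grown without galactose for full effect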
PolyA inhibitor = inhibitors of polyadenylation in S. cerevisiae. activity score, % at 12 µM. 300,000 tested, 0.02% active. S. cerevisiae SKY197-pL101 polyadenylation reporter, beta-gal luminescence; efflux-impaired pdr1/pdr3 knockout yeast; score 100 = 6 SD above DMSO;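 active = lowest replicate activity score at least 50, where 100 means six control SD above control mean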;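 note: yeast exposed to compound for 9 h at 30 °C; higher score means more reporter readthrough which indicates perturbed polyadenylation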
Starred values were filed as active, the others as inactive; ? = inconclusive; / = no result given. The sample as a whole holds a higher share of hits than the screen did.

SMILES | Calb FLC | T cruzi repl | Lmaj promast | NALP1 yeast inh | NLRP3 yeast inh | PolyA inhibitor
COc1cc(/C=C(\C#N)c2nc3ccccc3s2)cc([N+](=O)[O-])c1O | 88* | 19 | 0 | -9 | 10 | -43
COc1cccc(NC(=S)N/N=C2\CC3CCC2(C)C3(C)C)c1 (configuration not stated) | -1 | 19 | 89* | 18 | 17 | -3
CS(=O)(=O)c1ccc(C(=O)OCc2nnc(-c3ccccc3)o2)cc1[N+](=O)[O-] | -16 | 76* | 1 | -13 | / | -5
Cc1ccc(-c2nc3sc(C#N)c(N)n3c(=O)c2C#N)cc1 | 111* | 4 | -3 | 10 | 7 | 4
CCCN(CCC)S(=O)(=O)c1ccc(C(=O)Nc2nnc(-c3cccc(OC)c3)o2)cc1 | -1 | 54 | 98* | 28 | 6 | 2
Cc1cc(=O)oc2cc(OCc3ccc(C(=O)N4CCN(c5ccccc5)CC4)cc3)ccc12 | -8 | 43 | 65* | 43 | 23 | -4
O=c1cc2oc3cc(O)c(O)cc3c(-c3ccccc3[N+](=O)[O-])c-2cc1O | 88* | -27 | / | 27 | 41 | 7
Cc1ccc(O)c(/C=N/NC(=O)c2[nH]ncc2Br)c1 | -6 | -13 | 98* | -10 | 8 | ?
O=C(c1ccc(Oc2ccc([N+](=O)[O-])cc2)cc1)N1CCCCCC1 | -8 | 17 | / | / | 42 | -11
Cc1ccc(OCCC(=O)N2CCN(c3ccc(O)cc3)CC2)cc1 | ? | ? | / | 38* | 24 | -7
COc1cc(CC(=O)O)ccc1OCc1ccccc1 | 5 | -19 | / | -2 | 3 | 6
O=S(=O)(c1ccccc1)N1CCN(C2CCN(Cc3ccccc3)CC2)CC1 | -7 | 13 | 96* | 4 | 0 | -6
Nc1ccccc1-c1nc2ccccc2[nH]1 | 0 | 15 | 17 | 45 | 33 | 13
O=C(NNc1ccc(O)cc1)c1ccc(Br)cc1 | 95* | 42 | 98* | 23 | 24 | 0
Cc1cccc(C)c1N1CCN(c2ccc3nnc(C(F)(F)F)n3n2)CC1 | -5 | 18 | 60* | 6 | 8 | -22
CC(C)(C)CC(C)(C)N=C1NS(=O)(=O)c2cc([N+](=O)[O-])ccc21 | -7 | ? | 100* | 6 | 10 | 0
S=c1[nH]ccn1Cc1ccccc1 | -35 | -12 | -9 | 6 | 13 | 8
O=C(Cn1cnc2cc([N+](=O)[O-])ccc2c1=O)Nc1ccccc1-c1ccccc1 | -1 | 58* | / | -8 | 4 | 3
NC(=O)c1nc(-c2cccs2)nc2c1[nH]c(=O)n2-c1ccc(F)cc1 | 3 | -18 | -1 | 10 | 0 | -6
Cn1nc([N+](=O)[O-])nc1Oc1ccccc1F | 5 | 74* | -2 | 2 | 10 | 5
Nc1nc(SCC(=O)c2ccc(Br)s2)n[nH]1 | 7 | -11 | 1 | -4 | 16 | 6
C=CCn1c(-c2cccs2)nc2nc3ccccc3nc21 | 6 | 0 | 8 | 6 | 4 | -6
COc1ccc(C2=NCCn3cccc32)c(OC)c1 | 12 | -17 | -3 | 36 | 8 | 7
Cc1nc([N+](=O)[O-])c(Br)n1CC(=O)c1cccc([N+](=O)[O-])c1 | -5 | 10 | 86* | 10 | / | /
S=c1[nH]nc(CSc2nc3ccccc3s2)n1C1CCCCC1 | -8 | 7 | 7 | -12 | 38 | -14
COc1ccccc1NS(=O)(=O)c1cccc(C(=O)N/N=C/c2c(C)nn(-c3ccccc3)c2N2CCCC2)c1 | -4 | 15 | 96* | 15 | 13 | -8
CC(CCc1ccccc1)NC(=O)COC(=O)c1cccc(N(C)C)c1 (configuration not stated) | -3 | 13 | / | 6 | 5 | -8
CCN(CC)c1ccc(/C=N/NC(=O)Nc2nonc2N)cc1 | -3 | 15 | -3 | 21 | 29 | -3
CCOc1ccc(CN(C)CC(=O)Nc2cccc(S(=O)(=O)N(C)c3ccccc3)c2)cc1 | 14 | 73* | 74* | -14 | 6 | -6

Screening data deposited in PubChem by several laboratories.
